Experimental findings from ChEMBL document CHEMBL1132728, “Inhibition of Escherichia coli glucosamine synthetase by novel electrophilic analogues of glutamine--comparison with 6-diazo-5-oxo-norleucine” (Bioorg Med Chem Lett, 2000) are described below.

Structures are written as SMILES. pKi: −log10 of the molar value.

Experiment [1] can be described thus: Second order rate constant ([…]) with Escherichia coli glucosamine synthetase. An outline of the steps:
(§1)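 E. coli glucosamine synthetase was preincubated 15 min at 37 °C in 100 mM potassium phosphate, pH 7.5, with 10 mM fructose-6-phosphate and 50 mM KCl, then inhibitor was added. Timed aliquots were diluted 40-fold into the same buffer with 6 mM L-glutamine, and residual activity was read by colorimetric glutamate assay. The ln(residual activity)-versus-time plot gave t1/2, and kobs = ln2/t1/2. kobs versus [I] was fitted by Kitz–Wilson to give k+2 and Ki.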

Experiment [2] is described as follows: Steady-state inactivation rate constant for inactivation of Escherichia coli glucosamine synthetase was determined. In outline:
as §1

For experiment [3], the system named is Escherichia coli. The experiment is described as follows: Limiting rate constant for inactivation of Escherichia coli glucosamine synthetase was determined. In outline:
as §1

A short description of experiment [4]: Second order rate constant ([…]) was determined. An outline of the steps:
as §1

Experiment [5] is described as follows: Steady-state inactivation rate constant for inactivation of Escherichia coli glucosamine synthetase was determined; No inhibition at 200 uM.
The nature of experiment [6]: Second order rate constant ([…]) was determined; No inhibition at 200 uM.
The subject of experiment [7] is Escherichia coli. The experiment is described as follows: Limiting rate constant for inactivation of Escherichia coli glucosamine synthetase was determined; No inhibition at 200 uM.

What is called pKi is the Ki on a negative log10 scale, so that one unit is a factor of ten. High values mean a small Ki, low ones a large Ki. With `[N-]=[N+]=CC(=O)CC[C@H](N)C(=O)O` [6-DIAZO-5-OXO-L-NORLEUCINE], the K+2/Ki in experiment [1] was found to be 1170 M⁻¹ s⁻¹. The pKi in experiment [2] was 5.02. For the same compound, the K+2 with Escherichia coli [3] came to 0.7 min⁻¹.
Take `C[S+](C)CC(=O)CC[C@H](N)C(=O)O`: the K+2/Ki in experiment [4] turned out to be 5330 M⁻¹ s⁻¹. Besides, the pKi in experiment [2] is 6.43. Also, the K+2 in the experiment with Escherichia coli [3] turned out to be 0.12 min⁻¹.
In turn, `CC(=[N+]=[N-])C(=O)CC[C@H](N)C(=O)O` returned a K+2/Ki in experiment [4] of 333 M⁻¹ s⁻¹. For the same compound, the pKi in experiment [2] was 5.96. In addition, in the experiment on Escherichia coli [3], the K+2 is 0.02 min⁻¹.
Regarding `N[C@@H](CCC(=O)CBr)C(=O)O`, the K+2/Ki in experiment [4] was determined as 2500 M⁻¹ s⁻¹. Moreover, the pKi in experiment [2] was 5.57. Also, the K+2 in the experiment on Escherichia coli [3] worked out at 0.4 min⁻¹.
The compound `N[C@@H](CCC(=O)CCl)C(=O)O` had a K+2/Ki in experiment [4] of 50 M⁻¹ s⁻¹. In experiment [2], this compound showed a pKi of 4.20. The K+2 in the experiment on Escherichia coli [3] was 0.19 min⁻¹.
For the compound `N#CCC[C@H](N)C(=O)O`, the Ki entry in experiment [5] is given as “No inhibition”. Also, in experiment [6], the “K+2/Ki” value was “No inhibition”. The “K+2” value with Escherichia coli [7] is “No inhibition”.
